Compound activity deposited in PubChem by Broad Institute.
This is a sample that favours compounds with a hit; in the whole collection about 3.5% have one here.
FGF22 binding – binders of human FGF22 protein, primary screen, FGF22 synaptogenesis inhibitor project, biophysical, thermal shift, single point | recombinant FGF22 thermal shift, SYPRO orange fluorescence; percent of sucrose octasulfate shift, DMSO zero | activity (Tm shift, normalised), % at 9.99 µM | 340,000 tested, 1.5% active;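 active = mean Tm shift, scaled 0 neutral to 100 positive control, at about 1.3% or above, every replicate too, limit read from the data; inconclusive = no clear call, values can overlap the other calls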
Target sequence (Q9HCT0 whole entry, looked up): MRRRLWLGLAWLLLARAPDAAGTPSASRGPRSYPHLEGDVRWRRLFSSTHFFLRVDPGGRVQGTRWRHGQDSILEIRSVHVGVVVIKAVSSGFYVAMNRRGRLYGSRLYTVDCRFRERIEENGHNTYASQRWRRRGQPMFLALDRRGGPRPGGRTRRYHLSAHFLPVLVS
ERAP1 inh – human ERAP1 aminopeptidase inhibitors, primary screen, biochemical, single point, plate reader | recombinant ERAP1, Leu-AMC fluorescence, 60 min | inhibition, % at 10.7 µM | 340,000 tested, 0.15% active | AID 652197, 2013;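 active = mean replicate inhibition of at least 30%, or all replicates individually reaching that 30% level; inactive = mean below 30% and not every replicate reaching it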;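 also: 0% = neutral control wells and 100% = L-leucinethiol positive control wells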
Cneo AK release – Cryptococcus neoformans cell lysis inducers, primary screen, AK release luminescence, single concentration; C. neoformans lysis, adenylate kinase release luminescence, 4 h; normalised: neutral wells 0, clomiphene wells 100; lysis activity, % at 15 µM; AID 651654, 2012; 360,000 tested, 0.2% active;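 active = mean lysis activity across replicates of at least 80%, whatever share of replicates individually reach that level; inactive = mean lysis activity below 80%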
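Assay system: C. neoformans cells. Amount: yeast cell density of 5 × 10^6 cells/mL. Technique: AK luminescence. Buffer or medium: YPD. Times: static 4 h at 37 °C with compound, 1 h detection. Dosing: single-point compound dose. Read-out: lysis from increased AK signal.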
PGC1a acetyl inh – inhibitors of PGC1a acetylation signal, primary screen, cell-based, U2OS, AlphaScreen, inhibitor mode | AlphaScreen anti-acetyl-lysine; with virally co-expressed GCN5 acetyltransferase | inhibition, % at 15.6 µM | 350,000 tested, 0.17% active;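 active = every replicate shows inhibition of at least 40%; inconclusive = mean inhibition at least 40% but some replicate below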;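 also: 0% = neutral control wells and 100% = positive control wells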
HIV Env fusion – inhibitors of HIV-1 Env-driven cell-cell fusion, primary screen, HeLa-JRFL effector, CEM21 target cells, luciferase; inhibition, % at 12.3 µM; 360,000 tested, 1.1% active; AID 651610, 2012;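 active = mean replicate inhibition score of at least 50 and every replicate individually at or above 50; inconclusive = only one of the two criteria met; inactive = mean below 50 and not all replicates reaching 50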;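 also: 0% = plate neutral controls and 100% = maraviroc near 300 nM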
rRNA inh HTS – reduced GFP signal of wild-type E. coli, primary screen, bacterial rRNA inhibitor project, GFP/RFP fluorescence, OD600, single point; E. coli WT GFP vs humanized-ribosome RFP mutants, 24 h; active compounds read low; DMSO median 0, no signal -100; GFP signal change (wild-type ribosome), % (concentration not given with the values); 350,000 tested, 1.6% active; AID 720706, 2013;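 active = significant combined selectivity score with lowered wild-type GFP, culture density cut under 30%, mutant RFP and density less affected; inactive = any of these conditions unmet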
AID977621 – growth inhibition of wild-type GFP E. coli, dose response, H69 mutant RFP, cherry-pick; shares compounds with rRNA inh HTS; E. coli wild-type GFP strain growth, fluorescence, 24 h; activity change, negative = inhibition at 50 µM; 1,900 tested, under 10 active;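 active = Wild-type ribosome reporter drop at least double the humanized mutant ribosome reporter drop, growth loss under a set limit; inconclusive = no clear call, values can overlap the other calls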;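 also: wild-type GFP and H69 mutant RFP strains grown together 50/50 in each well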
AID977628 – E. coli growth inhibition, wild-type GFP versus h24 humanized RFP strain, dose response, h24 mutant RFP vs wild-type GFP, cherry-pick; shares compounds with rRNA inh HTS; 1,900 tested, under 10 active; E. coli WT GFP strain growth, fluorescence, 24 h; activity change, negative = inhibition at 50 µM;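 active = compound lowering the normal-ribosome reporter at least twice as much as the humanized-ribosome reporter, growth loss under a set limit; inconclusive = no clear call, values can overlap the other calls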;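 also: wild-type GFP and h24 humanized RFP strains co-cultured 1 to 1 per well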
* = called active by the depositor; ? = inconclusive; . = no result shown; ! = not active in a repeat.

SMILES	FGF22 binding	ERAP1 inh	Cneo AK release	PGC1a acetyl inh	HIV Env fusion	rRNA inh HTS	AID977621	AID977628
CCC(=O)OCC(=O)N=c1sccn1Cc1ccccc1Cl	-0.2	0.3	2.8	3.7	9.4	-0.7	.	.
O=C(Nc1nccs1)c1ccc(S(=O)(=O)NCC2CCCCC2)cc1	.	.	-1.3	-26.4	?	.	.	.
CCOC(=O)c1c(C)nsc1NCc1ccccc1	0.0	-0.5	.	.	27.2	-28.9*	-24.1	.
C[n+]1ccccc1/C=C/c1ccc(F)c(F)c1	-0.3	4.3	-2.1	.	26.6	5.3	.	.
COc1cccc(CN2CCN(C3CSCCSC3)CC2CCO)c1 (stereo unspecified)	-0.1	-1.4	2.5	-8.6	9.3	1.5	.	.
O=C(NCc1ccccc1)c1ccc(-c2cn[nH]c2)c2ccoc12	-0.2	1.4	-2.0	16.5	10.1	-20.4*	2.65	-8.21
CC1CCC2(CC1)NC(=O)N(CC(=O)N1CCOCC1)C2=O (stereo unspecified)	0.2	-0.7	-0.6	0.6	2.1	1.4	.	.
CC(=O)Nc1ccc(-c2csc(N/N=C(/C)c3ccccc3)n2)cc1	0.1	1.6	.	-6.9	-15.2	-8.2	.	.
Cc1ccc(-n2nnnc2CNC(=O)c2ccc([N+](=O)[O-])o2)cc1C	-0.1	2.3	.	.	14.6	-19.6*	?	0.065
COc1ccccc1-c1noc2ncnc(Nc3cccc(C)c3C)c12	-0.1	1.0	-2.4	-2.2	4.5	-16.5*	-16.4	-15.2
COc1ccc(NC(=O)CCCNC(=O)c2ccc(Cl)cc2)c(OC)c1	0.5	-1.5	1.4	-10.8	-0.4	-2.8	.	.
CCCN1C[C@H](C)[C@H](OC)CN(C)C(=O)c2ccc(NC(=O)c3cccc(F)c3)cc2OC[C@@H]1C	0.4	4.3	-0.1	-2.2	.	1.6	.	.
O=C(c1ccc2c(c1)OCO2)C1CCCN(C(=O)Nc2ccc(F)cc2F)C1 (stereo unspecified)	0.3	-1.9	.	.	-1.0	-3.6	.	.
C[C@@H]1CN(Cc2nc(-c3cnccn3)no2)C[C@H](C)O1	0.8	2.1	.	.	0.3	11.6	.	.
COc1ccc(-c2noc(=O)n2Cc2ccccc2Cl)cc1	-0.3	1.1	0.3	3.9	-13.7	-15.2*	.	0.49
O=C(C1CCCN(S(=O)(=O)c2cccc3nonc23)C1)N1CCN(c2ccccc2Cl)CC1 (stereo unspecified)	.	.	1.3	-8.4	25.8	.	.	.
Cc1ccsc1C(=O)OCC(=O)N1CCc2ccccc2C1	41.5	1.0	-7.4	-0.4	-63.0	-22.3*	-8.93	.
Cc1[nH]nc2c1C(c1ccc(F)cc1)N(Cc1ccccc1)C2=O (stereo unspecified)	-0.1	4.3	.	.	21.0	-21.0*	.	?
C[C@@H]1CN([C@@H](C)CO)C(=O)CCCn2cc(nn2)CO[C@H]1CN(C)Cc1ccc(Oc2ccccc2)cc1	.	.	.	-4.3	.	0.5	.	.
C[C@H](NC(=O)[C@@H]1CCCN1C(=O)[C@@H]1CCCN1C(=O)c1cccc(Cl)c1)c1ccccc1	-0.1	1.2	.	.	8.5	-0.4	.	.
COc1cccc(CNC(C)C(=O)Nc2ccc3c(c2)OCCO3)c1 (stereo unspecified)	0.0	-3.7	.	-11.0	-1.8	6.8	.	.
O=S(=O)(c1ccc(Cl)cc1)N1CCN=C1SCc1cccc(Cl)c1	0.1	2.0	.	.	15.5	-22.6*	-5.46	.
COc1ccccc1CNC(=O)CN1C(=O)NC(c2ccccc2)(c2ccccc2)C1=O	-0.1	0.8	.	2.7	-5.4	-16.4*	-0.42	.
O=S(=O)(c1ccc(F)cc1)N1C[C@@H]2N[C@H](C1)C2c1ccc(/C=C/c2ccccc2)cc1 (stereo partly specified)	0.4	.	.	-1.8	.	-27.7*!	-1.33	.
c1ccc2c(c1)CSc1ccccc1N2	-0.1	-0.3	2.6	-6.1	-10.2	-23.8*	6.07	-11.8
